procasp7 counter = counter-screen for procaspase-3 activators: activators of human procaspase-7. recombinant procaspase-7, Ac-DEVD-pNA absorbance 405 nm; D23A/D198A/D206A triple mutant, cannot self-cleave; scale: DMSO 0, 5 µM enzyme 100. P55210. hit rate 0.093% among 330,000. AID 463210. activation, % at 8.5 µM;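 active = percent activation above the screen-wide mean plus 3 SD, cut at about 25% in these data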
Target sequence (P55210 whole entry D23A/D198A/D206A): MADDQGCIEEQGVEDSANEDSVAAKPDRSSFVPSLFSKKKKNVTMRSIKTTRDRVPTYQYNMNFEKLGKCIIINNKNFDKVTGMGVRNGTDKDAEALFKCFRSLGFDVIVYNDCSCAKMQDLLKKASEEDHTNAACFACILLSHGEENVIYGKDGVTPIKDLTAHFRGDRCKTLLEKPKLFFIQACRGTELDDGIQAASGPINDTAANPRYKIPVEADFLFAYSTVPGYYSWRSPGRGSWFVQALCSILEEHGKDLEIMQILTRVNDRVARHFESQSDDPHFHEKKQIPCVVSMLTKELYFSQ
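System: Uncleavable procaspase-7 mutant enzyme; Amount: 2 µM procaspase-7 mutant as dispensed; Schedule: 1 h compound preincubation, 2 h substrate cleavage, 25 °C; Measured by: 405 nm absorbance of p-nitroaniline; Evaluation: percent activation from buffer-corrected 0–120 min absorbance change; Control set: low DMSO alone, high DMSO plus 5 µM PC-7.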
Yeast superoxide = lowers age-related superoxide in aged yeast cells; superoxide response (% of plate mean), % at 10 µM; S. cerevisiae aged cells, superoxide DHE fluorescence; active compounds read low; hit rate 0.18% among 330,000;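 active = superoxide response under a set limit, about three screen SD below normal, cut at about 65% in these data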;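 note: yeast aged for seven days with compound at 30 °C before DHE staining; 100% = average MFI of all compound-treated wells on the plate with controls excluded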
ARFGAP1 inh = inhibitors of rat ARFGAP1 | AID 651572 | Arfgap1-stimulated ARF1 GTP hydrolysis, GDP FP detection | Q62848 | inhibition, % at 16.5 µM | hit rate 0.26% among 360,000;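 active = inhibition above a per-plate limit, mean inhibition of low control wells plus 3 SD, cut at about 25% in these data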;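 note: 0% = DMSO wells with enzyme and 100% = wells lacking Arfgap1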
Target sequence (Q62848 1-136 limits assumed): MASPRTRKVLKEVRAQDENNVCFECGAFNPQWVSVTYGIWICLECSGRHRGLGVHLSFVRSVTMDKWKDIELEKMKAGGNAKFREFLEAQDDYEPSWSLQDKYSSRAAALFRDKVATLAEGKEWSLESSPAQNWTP
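Material: truncated rat Arfgap1 GAP domain; Incubation: compound-enzyme preincubation 20 min, reaction 120 min, detection 60 min, 25 °C; Read-out: percent inhibition of Arfgap1-stimulated GTP hydrolysis; Technique: FP, GDP Alexa 633 tracer displaced from anti-GDP antibody, 620/688 nm; Controls: No-Arfgap1 wells (100%) versus DMSO full-reaction wells (0%); Replication: single well per compound.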
procasp3 activ = activates human procaspase-3; hit rate 0.11% among 330,000; recombinant procaspase-3 D3A, Ac-DEVD-pNA absorbance 405 nm; activation, % at 8.5 µM; AID 463141;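 active = activation above the mean of all tested compounds plus 3 SD, cut at about 21% in these data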;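 note: 0% = DMSO alone and 100% = DMSO wells spiked with extra 5 µM PC-3 D3A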
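Test system: Procaspase-3 D3A mutant, all three cleavage aspartates alanine | Dosing: Single dose, 8.5 µM nominal compound, 0.8% DMSO | Schedule: 1 h preincubation, 2 h reaction | Technique: 405 nm absorbance of p-nitroaniline, reads at 0 and 120 min | Repeats: One well per compound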
LANA-H2B inh = blocks KSHV LANA binding to histone H2A/H2B | inhibition, % (concentration not given with the values) | cell-free LANA-H2A/H2B peptide, fluorescence polarization | hit rate 0.6% among 320,000; in the data active = inhibition mostly above about 10%, no sharp cut-off; inactive = mostly below about 6.7%
ASAP1 GAP inh = ASAP1 ArfGAP inhibition; Q9ULH1; ASAP1-stimulated ARF1 GTP hydrolysis, GDP FP detection; inhibition, % at 16.5 µM; hit rate 0.19% among 360,000; AID 624377; in the data active = inhibition above about 25%;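 note: 0% = vehicle with enzyme and substrate and 100% = no enzyme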
* hit, by the source's call; x = not tested or not shown; ! = a repeat was not active. Shown are actives, neighbours in structure and some others; about 1.2% of the full set was active somewhere.

SMILES	procasp7 counter	Yeast superoxide	ARFGAP1 inh	procasp3 activ	LANA-H2B inh	ASAP1 GAP inh
COc1ccc2c(c1OC)C(=O)OC2C1c2c(cc3c(c2OC)OCO3)CCN1C (stereo not drawn)	-1.2	95.4	11.1	-2.9	5.3*!	-0.2
COc1cc(NC(=O)c2c(OC)cccc2OC)ccc1NC(=O)c1cc2ccccc2o1	12.9	108.1	12.2	2.9	-0.2	10.7
O=C(CCn1c(=S)oc2ccccc21)Nc1cccc(F)c1	4.1	84.2	11.7	5.9	129.3*	-0.7
COc1ccccc1N1CCN(c2ccc([N+](=O)[O-])cn2)CC1	-2.0	102.5	4.1	-0.2	1.9	-4.7
Cc1cc(C)c(NC(=O)CSCc2nc3sc(C)c(C)c3c(=O)[nH]2)c(Cl)c1	-4.9	123.2	2.9	-0.2	54.7*	6.9
CSc1ncc(Cl)c(C(=O)Nc2cccc3ccccc23)n1	3.1	98.3	11.0	10.0	-2.4	0.0
O=C(/C=C/Nc1ccccc1)c1ccccc1	1.9	105.0	6.1	-3.9	-0.9	3.9
COc1ccc(/C=C2\SC(=O)N(CCNC(=O)C3CSC4(C)CCC(=O)N34)C2=O)cc1 (stereo not drawn)	-0.8	101.8	-3.2	14.1	-0.6	17.5
Cc1c(N=Cc2ccc(Cl)o2)c(=O)n(-c2ccccc2)n1C	-11.1	86.8	x	4.4	22.9*	x
CCOc1c(C)cnc2c1c(=O)n(Cc1ccc(Cl)cc1)c(=O)n2C	-0.7	103.4	-7.4	2.6	16.6*	3.6
O=C(NCCc1ccc(Cl)cc1)C1CCC(=O)N1Cc1ccccc1Cl (stereo not drawn)	-6.7	130.4	-6.7	-0.4	13.4*	0.4
Cc1ccc(N2C(=O)C3C(C(=O)c4ccccc4)=NN(c4ccccc4)C3C2=O)cc1 (stereo not drawn)	18.1	113.3	7.9	7.2	x	7.3
CCCCCCCCCCCCN1[C@@H](CC(C)=O)c2cc(C(F)(F)F)ccc2S1(=O)=O	7.3	x	1.9	12.1	-8.1	6.2
Cc1c(NC(=O)C(C)N(c2ccccc2)S(C)(=O)=O)c(=O)n(-c2ccccc2)n1C (stereo not drawn)	-10.1	102.0	5.3	-5.6	39.9*	2.1
CN(C)S(=O)(=O)c1ccc(C(=O)NCCC(=O)N2CCCC2)cc1	-2.0	108.2	13.3	-4.9	-3.4	-3.2
CC1CCCCC1NC(=O)Cn1cc([N+](=O)[O-])ccc1=O (stereo not drawn)	6.6	155.2	-7.9	-2.3	14.9*	4.6
CCOc1ccc(NC(=O)CSc2nc(=O)n(Cc3cccnc3)c3c2CCC3)cc1	-9.7	92.9	17.9	8.8	0.2	-1.1
Cc1cc(NC(=O)c2cc(-c3ccco3)on2)nn1Cc1ccc(Cl)cc1	-12.3	90.2	3.7	-3.3	15.0*	18.3
COCc1[nH]nc2c1C(c1ccc3c(c1)OCO3)N(Cc1ccccc1)C2=O (stereo not drawn)	x	x	-1.1	x	x	-10.0
COc1ccc(OC)c(-n2c(-c3cnccn3)n[nH]c2=S)c1	-7.0	140.3	16.6	0.2	3.9	3.1
COC(=O)[C@H](CC(C)C)NC(=O)Nc1ccc(S(N)(=O)=O)cc1	11.4	90.5	-13.8	7.7	3.9	11.1
CCCN(CC(=O)Nc1ccccc1OC)C(=O)c1cc(-c2ccccc2)nn1-c1ccccc1	-3.4	85.5	-8.6	4.2	48.7*	15.9
CC(=O)Oc1c(I)cc(I)cc1C(=O)Nc1ccc(Cl)cc1	-8.4	94.7	9.1	11.3	-5.1	4.5
Cc1cc(NC(=O)C2CC(=O)N(c3cccc(Cl)c3)C2)no1 (stereo not drawn)	7.6	99.2	-4.5	1.4	11.1*	5.8
CC1(C)Cc2cccc(Oc3cc(NN4CCCCC4)c([N+](=O)[O-])cc3[N+](=O)[O-])c2O1	-10.7	98.8	0.7	1.5	4.1	-6.8
Cc1ccc(NC(=O)c2noc3c2CCCCC3)cc1	-3.3	108.2	-2.7	4.6	8.5*	-0.9
CCOC(=O)c1c(NC(=O)COC)sc(C)c1C	1.0	98.2	-1.7	5.2	1.2	6.9
